# Test results reported in PMC4233149 (Clinical cancer research : an official journal of the …, 2014).
# Several values for one entry are separate records, joined by “and”; a condition that tells them apart may be missing. Equal values may be shown once.
# Legend:
# [1] = Phase I safety and tolerability, alternate day; type: in vivo, human; details: 60mg QOD
# In short: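 Patients took 60mg tablets fasted, QOD in 28-day cycles, in expansion cohorts (CRPC, ovarian, MRI). Safety was checked at baseline, cycle 1 days 1, 2, 7, 15, 21, 27 and 28, weekly in cycle 2, then monthly. Glucose was monitored. Serum C-peptide and whole-blood HbA1c were measured at baseline and monthly. AEs were graded by CTCAE v3.0.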
# [2] = Plasma pharmacokinetics, QW schedule; type: in vivo, human
# In short: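 Plasma was sampled after the first and last weekly oral dose of cycle 1 (90–300mg). Concentrations were analysed non-compartmentally for AUC0-168h, Cmax, C48h […], Tmax and apparent terminal t1/2. Last-day/day-1 ratios were derived for AUC, Cmax and C48h.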
compound,measurement,setting,value
NC1(c2ccc(-c3nc4ccn5c(=O)[nH]nc5c4cc3-c3ccccc3)cc2)CCC1 [MK-2206],C-peptide level increase during first cycle (range),[1],2.7% to 495.5
same,time for DLTs to resolve to baseline levels after drug interruption,[1],1-2 weeks
same,end of cycle 1 HbA1c values,[1]; 2 patients with baseline levels ≤6.5%,7.3% and 8.3%
same,patients with increased C-peptide levels during first cycle,[1]; 23/27,85.2%
same,patients with HbA1c levels of ≤6.5% at baseline and end of cycle 1,[1]; 25/29,86.2%
same,"elevated blood glucose levels, patients",[1]; 27/38,71.1%
same,tolerability,[1]; 38 patients,generally well tolerated
same,"G3 hyperglycemia, patients","[1]; following first cycle, 1/38",2.6%
same,"G1-2 hyperglycemia, patients","[1]; following first cycle, 3/38",7.9%
same,C48h Last Day / Day1 Ratio (geometric mean),[2]; 90mg QW,1.61
same,"Tmax, median (min - max)","[2]; 90mg QW, Day 1",6.0 (4.0-10.0) h
same,"Tmax, median (min - max)","[2]; 90mg QW, Last Day of cycle 1",4.0 (4.0-4.0) h
same,dose proportionality of AUC and Cmax,[2]; 90mg to 300mg QW,increased in a dose-proportional manner
same,decline of plasma concentrations,"[2]; 90mg, 135mg, 200mg, 250mg and 300mg QW",declined in a mono-exponential manner
same,auto-induction of metabolizing enzymes,"[2]; 90mg-300mg QW, cycle 1",no auto-induction of MK-2206 metabolizing enzymes
same,AUC0-168h Last Day / Day1 Ratio (geometric mean),[2]; 135mg QW,1.91
same,C48h Last Day / Day1 Ratio (geometric mean),[2]; 135mg QW,1.86
same,Cmax Last Day / Day1 Ratio (geometric mean),[2]; 135mg QW,1.95
same,"Tmax, median (min - max)","[2]; 135mg QW, Day 1",4.0 (4.0-10.0) h
same,Tmax,"[2]; 150mg QW, Last Day of cycle 1, N=1",4.0 h
same,AUC0-168h Last Day / Day1 Ratio (geometric mean),[2]; 200mg QW,1.54
same,C48h Last Day / Day1 Ratio (geometric mean),[2]; 200mg QW,1.49
same,Cmax Last Day / Day1 Ratio (geometric mean),[2]; 200mg QW,1.33
same,"Tmax, median (min - max)","[2]; 200mg QW, Day 1",6.0 (4.0-10.0) h
same,"Tmax, median (min - max)","[2]; 200mg QW, Last Day of cycle 1",6.0 (4.0-24.0) h
same,"Tmax, median (min - max)","[2]; 250mg QW, Day 1",6.0 (4.0-6.0) h
same,Tmax,"[2]; 250mg QW, Last Day of cycle 1, N=1",4.0 h
same,"Tmax, median (min - max)","[2]; 300mg QW, Day 1",4.0 (4.0-6.0) h
same,percent coefficient of variations (CVs) of AUC and Cmax,"[2]; QW schedule, inter-patient variability",12% to 71
same,Cmax at 200mg QW compared with 60mg QOD,[2]; higher at 200mg QW,about 2 fold
same,half-life,"[2]; human, plasma, oral, 90 mg",71.6 ± 12.2 h
same,concentration at 48 h,"[2]; human, plasma, oral, 90 mg, C48h Mean ± SD, 90mg QW, Day 1, plasma",0.0509 ± 0.0382 µM
same,concentration at 48 h,"[2]; human, plasma, oral, 90 mg, C48h Mean ± SD, 90mg QW, Last Day of cycle 1, plasma",0.0793 ± 0.0337 µM
same,concentration at 48 h,"[2]; human, plasma, oral, 90 mg, mean C48h, 90mg QW, multiple dose",0.0793 µM
same,Tmax,"[2]; human, plasma, oral, 135 mg",5 h
same,half-life,"[2]; human, plasma, oral, 135 mg",88.9 ± 26.9 h
same,concentration at 48 h,"[2]; human, plasma, oral, 135 mg, C48h Mean ± SD, 135mg QW, Day 1, plasma",0.0903 ± 0.0251 µM
same,concentration at 48 h,"[2]; human, plasma, oral, 135 mg, mean C48h, 135mg QW, multiple dose",0.158 µM
same,Tmax,"[2]; human, plasma, oral, 150 mg",4 to 10 h
same,half-life,"[2]; human, plasma, oral, 150 mg",64.4 h
same,AUC(0-t),"[2]; human, plasma, oral, 150 mg, AUC0-168h Mean, 150mg QW, Day 1, plasma, N=2",20.7 µM·h
same,concentration at 48 h,"[2]; human, plasma, oral, 150 mg, C48h, 150mg QW, Last Day of cycle 1, plasma, N=1",0.185 µM
same,concentration at 48 h,"[2]; human, plasma, oral, 150 mg, C48h Mean, 150mg QW, Day 1, plasma, N=2",0.155 µM
same,Cmax,"[2]; human, plasma, oral, 150 mg, Cmax Mean, 150mg QW, Day 1, plasma, N=2",0.337 µM
same,Cmax,"[2]; human, plasma, oral, 150 mg, Cmax, 150mg QW, Last Day of cycle 1, plasma, N=1",0.346 µM
same,concentration at 48 h,"[2]; human, plasma, oral, 200 mg, C48h Mean ± SD, 200mg QW, Day 1, plasma",0.121 ± 0.0474 µM
same,concentration at 48 h,"[2]; human, plasma, oral, 200 mg, mean C48h, 200mg QW, multiple dose",0.187 µM
same,half-life,"[2]; human, plasma, oral, 250 mg",53.7 h
same,concentration at 48 h,"[2]; human, plasma, oral, 250 mg, C48h, 250mg QW, Last Day of cycle 1, plasma, N=1",0.0748 µM
